{"source": "ChEMBL document CHEMBL2034842", "about": "“Synthesis, anti-Candida activity, and cytotoxicity of new (4-(4-iodophenyl)thiazol-2-yl)hydrazine derivatives” (Eur J Med Chem, 2012)", "key": {"[1]": {"assay": "Cytotoxicity against human Hep2 cells assessed as cell survival fraction at 0.05 ug/mL after 24 hrs by trypan blue exclusion method", "type": "cell-based", "settings": "HEp-2 cells, read-out: Survival", "summary_of_the_method": "(§1)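 Hep2 cells grown in DMEM + 10% FBS + 1% pen/strep at 37 °C, 5% CO2, used at 60–70% confluency. Exponential-phase cells (1 × 10^5/mL) incubated 24 h with six concentrations (100–0.05), final DMSO ≤0.5%. Controls were cells alone or cells + DMSO, with 1 mM sodium nitroprusside as positive control. Cells scraped off, mixed 1:1 with 0.4% trypan blue and counted on a hemocytometer by two operators. Blue cells were scored dead; results given as % viable cells.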"}, "Pichia kudriavzevii": {"tested_on": "Pichia kudriavzevii", "assay": "Antifungal activity against 3 strains of Candida krusei after 24 hrs by […]", "type": "functional"}, "Staphylococcus warneri": {"tested_on": "Staphylococcus warneri", "assay": "Antibacterial activity against Staphylococcus warneri after 18 to 22 hrs by […]", "type": "functional"}, "[2]": {"assay": "Antiproliferative activity against human Hep2 cells assessed as cell survival fraction at 5 ug/mL after 24 hrs by MTT assay", "type": "cell-based", "settings": "HEp-2 cells, read-out: Survival", "summary_of_the_method": "(§2)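 Hep2 (human laryngeal carcinoma) cells maintained in DMEM + 10% FBS + 1% pen/strep, 37 °C, 5% CO2. Seeded in triplicate at 1 × 10^5/well in serum-free medium and exposed 24 h at 37 °C to six compound concentrations (100–0.05). DMSO stock diluted in medium, final DMSO ≤0.5%. MTT reagent added for 2 h at 37 °C, then detergent for 2 h at RT in the dark. Read as OD550 minus OD650.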"}, "[Candida] sake": {"tested_on": "[Candida] sake", "assay": "Antifungal activity against 2 strains of Candida sake after 24 hrs by […]", "type": "functional", "settings": "Fermentozyma sake"}, "[3]": {"assay": "Cytotoxicity against human Hep2 cells assessed as cell survival fraction at 50 ug/mL after 24 hrs by trypan blue exclusion method", "type": "cell-based", "settings": "HEp-2 cells, read-out: Survival", "summary_of_the_method": "as §1"}, "Klebsiella aerogenes": {"tested_on": "Klebsiella aerogenes", "assay": "Antibacterial activity against Enterobacter aerogenes after 18 to 22 hrs by […]", "type": "functional"}, "HEp-2 [4]": {"tested_on": "HEp-2", "assay": "Antiproliferative activity against human Hep2 cells assessed as cell survival fraction after 24 hrs by MTT assay", "type": "cell-based", "settings": "HEp-2, 24 h", "summary_of_the_method": "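Hep2 laryngeal carcinoma cells seeded in triplicate at 1 × 10^5/well in serum-free DMEM. Exposed 24 h at 37 °C, 5% CO2, to six concentrations ([…]); DMSO ≤0.5%. MTT reagent added for 2 h at 37 °C, then detergent for 2 h at room temperature in the dark. OD550 minus OD650 read. EC50 from ≥3 independent experiments.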"}, "HEp-2 [5]": {"tested_on": "HEp-2", "assay": "Cytotoxicity against human Hep2 cells assessed as cell survival fraction after 24 hrs by trypan blue exclusion method", "type": "cell-based", "settings": "HEp-2, 24 h", "summary_of_the_method": "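Hep2 cells in DMEM with 10% FBS and 1% penicillin-streptomycin, at 37 °C, 5% CO2, grown to 60–70% confluency. Seeded at 1 × 10^5/mL and exposed 24 h to six concentrations ([…]); DMSO ≤0.5%. Controls were cells alone, cells with DMSO, and 1 mM nitroprusside. Scraped cells mixed 1:1 with 0.4% trypan blue; blue cells counted as dead by hemocytometer, two operators. EC50 from ≥3 independent experiments.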"}, "Staphylococcus aureus": {"tested_on": "Staphylococcus aureus", "assay": "Antibacterial activity against Staphylococcus aureus after 18 to 22 hrs by […]", "type": "functional"}, "[6]": {"assay": "Antiproliferative activity against human Hep2 cells assessed as cell survival fraction at 10 ug/mL after 24 hrs by MTT assay", "type": "cell-based", "settings": "HEp-2 cells, read-out: Survival", "summary_of_the_method": "as §2"}, "Proteus vulgaris": {"tested_on": "Proteus vulgaris", "assay": "Antibacterial activity against Proteus vulgaris after 18 to 22 hrs by […]", "type": "functional"}, "[7]": {"assay": "Cytotoxicity against human Hep2 cells assessed as cell survival fraction at 10 ug/mL after 24 hrs by trypan blue exclusion method", "type": "cell-based", "settings": "HEp-2 cells, read-out: Survival", "summary_of_the_method": "as §1"}, "[8]": {"assay": "Antiproliferative activity against human Hep2 cells assessed as cell survival fraction at 50 ug/mL after 24 hrs by MTT assay", "type": "cell-based", "settings": "HEp-2 cells, read-out: Survival", "summary_of_the_method": "as §2"}, "Candida parapsilosis": {"tested_on": "Candida parapsilosis", "assay": "Antifungal activity against 4 strains of Candida parapsilosis after 24 hrs by […]", "type": "functional", "settings": "Lodderomyces parapsilosis"}, "[9]": {"assay": "Antiproliferative activity against human Hep2 cells assessed as cell survival fraction at 0.5 ug/mL after 24 hrs by MTT assay", "type": "cell-based", "settings": "HEp-2 cells, read-out: Survival", "summary_of_the_method": "as §2"}, "Klebsiella pneumoniae": {"tested_on": "Klebsiella pneumoniae", "assay": "Antibacterial activity against Klebsiella pneumoniae after 18 to 22 hrs by […]", "type": "functional"}, "[10]": {"assay": "Antiproliferative activity against human Hep2 cells assessed as cell survival fraction at 0.05 ug/mL after 24 hrs by MTT assay", "type": "cell-based", "settings": "HEp-2 cells, read-out: Survival", "summary_of_the_method": "as §2"}, "[11]": {"assay": "Cytotoxicity against human Hep2 cells assessed as cell survival fraction at 100 ug/mL after 24 hrs by trypan blue exclusion method", "type": "cell-based", "settings": "HEp-2 cells, read-out: Survival", "summary_of_the_method": "as §1"}, "Streptococcus pyogenes": {"tested_on": "Streptococcus pyogenes", "assay": "Antibacterial activity against Streptococcus pyogenes after 18 to 22 hrs by […]", "type": "functional"}, "Escherichia coli": {"tested_on": "Escherichia coli", "assay": "Antibacterial activity against Escherichia coli after 18 to 22 hrs by […]", "type": "functional"}, "Enterococcus faecalis": {"tested_on": "Enterococcus faecalis", "assay": "Antibacterial activity against Enterococcus faecalis after 18 to 22 hrs by […]", "type": "functional"}, "[12]": {"assay": "Antiproliferative activity against human Hep2 cells assessed as cell survival fraction at 100 ug/mL after 24 hrs by MTT assay", "type": "cell-based", "settings": "HEp-2 cells, read-out: Survival", "summary_of_the_method": "as §2"}, "Candida albicans": {"tested_on": "Candida albicans", "assay": "Antifungal activity against 10 strains of Candida albicans after 24 hrs by […]", "type": "functional"}, "Nakaseomyces glabratus": {"tested_on": "Nakaseomyces glabratus", "assay": "Antifungal activity against 4 strains of Candida glabrata after 24 hrs by […]", "type": "functional"}, "Candida tropicalis": {"tested_on": "Candida tropicalis", "assay": "Antifungal activity against 4 strains of Candida tropicalis after 24 hrs by […]", "type": "functional"}, "[13]": {"assay": "Cytotoxicity against human Hep2 cells assessed as cell survival fraction at 5 ug/mL after 24 hrs by trypan blue exclusion method", "type": "cell-based", "settings": "HEp-2 cells, read-out: Survival", "summary_of_the_method": "as §1"}, "[14]": {"assay": "Cytotoxicity against human Hep2 cells assessed as cell survival fraction at 0.5 ug/mL after 24 hrs by trypan blue exclusion method", "type": "cell-based", "settings": "HEp-2 cells, read-out: Survival", "summary_of_the_method": "as §1"}}}
{"compound": "CCCCC/C(C)=N/Nc1nc(-c2ccc(I)cc2)cs1", "values": [{"measurement": "viability at 24 h, 0.05 ug/mL", "setting": "[1]", "result": 98, "unit": "%"}, {"measurement": "MIC", "setting": "Pichia kudriavzevii", "result": 2, "unit": "µg/mL"}, {"measurement": "MIC", "setting": "Staphylococcus warneri", "result": 32, "unit": "µg/mL"}, {"measurement": "viability at 24 h, 5 ug/mL", "setting": "[2]", "result": 90, "unit": "%"}, {"measurement": "MIC", "setting": "[Candida] sake", "result": 32, "unit": "µg/mL"}, {"measurement": "viability at 24 h, 50 ug/mL", "setting": "[3]", "result": 42, "unit": "%"}, {"measurement": "MIC", "setting": "Klebsiella aerogenes", "result": "> 128", "unit": "µg/mL"}, {"measurement": "EC50", "setting": "HEp-2 [4]", "result": 42, "unit": "µg/mL"}, {"measurement": "EC50", "setting": "HEp-2 [5]", "result": 62, "unit": "µg/mL"}, {"measurement": "MIC", "setting": "Staphylococcus aureus", "result": 32, "unit": "µg/mL"}, {"measurement": "viability at 24 h, 10 ug/mL", "setting": "[6]", "result": 89, "unit": "%"}, {"measurement": "MIC", "setting": "Proteus vulgaris", "result": "> 128", "unit": "µg/mL"}, {"measurement": "viability at 24 h, 10 ug/mL", "setting": "[7]", "result": 83, "unit": "%"}, {"measurement": "viability at 24 h, 50 ug/mL", "setting": "[8]", "result": 22, "unit": "%"}, {"measurement": "MIC", "setting": "Candida parapsilosis", "result": 2, "unit": "µg/mL"}, {"measurement": "viability at 24 h, 0.5 ug/mL", "setting": "[9]", "result": 100, "unit": "%"}, {"measurement": "MIC", "setting": "Klebsiella pneumoniae", "result": "> 128", "unit": "µg/mL"}, {"measurement": "viability at 24 h, 0.05 ug/mL", "setting": "[10]", "result": 100, "unit": "%"}, {"measurement": "viability at 24 h, 100 ug/mL", "setting": "[11]", "result": 33, "unit": "%"}, {"measurement": "MIC", "setting": "Streptococcus pyogenes", "result": 8, "unit": "µg/mL"}, {"measurement": "MIC", "setting": "Escherichia coli", "result": "> 128", "unit": "µg/mL"}, {"measurement": "MIC", "setting": "Enterococcus faecalis", "result": 32, "unit": "µg/mL"}, {"measurement": "viability at 24 h, 100 ug/mL", "setting": "[12]", "result": 0, "unit": "%"}, {"measurement": "MIC", "setting": "Candida albicans", "result": 0.25, "unit": "µg/mL"}, {"measurement": "MIC", "setting": "Nakaseomyces glabratus", "result": 2, "unit": "µg/mL"}, {"measurement": "MIC", "setting": "Candida tropicalis", "result": 0.5, "unit": "µg/mL"}, {"measurement": "viability at 24 h, 5 ug/mL", "setting": "[13]", "result": 90, "unit": "%"}, {"measurement": "viability at 24 h, 0.5 ug/mL", "setting": "[14]", "result": 95, "unit": "%"}]}
{"compound": "CC1CCC/C1=N\\Nc1nc(-c2ccc(I)cc2)cs1", "note": "(stereo unspecified)", "values": [{"measurement": "viability at 24 h, 0.05 ug/mL", "setting": "[1]", "result": 92, "unit": "%"}, {"measurement": "MIC", "setting": "Pichia kudriavzevii", "result": 2, "unit": "µg/mL"}, {"measurement": "MIC", "setting": "Staphylococcus warneri", "result": 32, "unit": "µg/mL"}, {"measurement": "viability at 24 h, 5 ug/mL", "setting": "[2]", "result": 60, "unit": "%"}, {"measurement": "MIC", "setting": "[Candida] sake", "result": 32, "unit": "µg/mL"}, {"measurement": "viability at 24 h, 50 ug/mL", "setting": "[3]", "result": 0, "unit": "%"}, {"measurement": "MIC", "setting": "Klebsiella aerogenes", "result": "> 128", "unit": "µg/mL"}, {"measurement": "EC50", "setting": "HEp-2 [4]", "result": 30, "unit": "µg/mL"}, {"measurement": "EC50", "setting": "HEp-2 [5]", "result": 30, "unit": "µg/mL"}, {"measurement": "MIC", "setting": "Staphylococcus aureus", "result": 32, "unit": "µg/mL"}, {"measurement": "viability at 24 h, 10 ug/mL", "setting": "[6]", "result": 36, "unit": "%"}, {"measurement": "MIC", "setting": "Proteus vulgaris", "result": 32, "unit": "µg/mL"}, {"measurement": "viability at 24 h, 10 ug/mL", "setting": "[7]", "result": 70, "unit": "%"}, {"measurement": "viability at 24 h, 50 ug/mL", "setting": "[8]", "result": 12, "unit": "%"}, {"measurement": "MIC", "setting": "Candida parapsilosis", "result": 2, "unit": "µg/mL"}, {"measurement": "viability at 24 h, 0.5 ug/mL", "setting": "[9]", "result": 90, "unit": "%"}, {"measurement": "MIC", "setting": "Klebsiella pneumoniae", "result": "> 128", "unit": "µg/mL"}, {"measurement": "viability at 24 h, 0.05 ug/mL", "setting": "[10]", "result": 100, "unit": "%"}, {"measurement": "viability at 24 h, 100 ug/mL", "setting": "[11]", "result": 0, "unit": "%"}, {"measurement": "MIC", "setting": "Streptococcus pyogenes", "result": 8, "unit": "µg/mL"}, {"measurement": "MIC", "setting": "Escherichia coli", "result": 32, "unit": "µg/mL"}, {"measurement": "MIC", "setting": "Enterococcus faecalis", "result": 32, "unit": "µg/mL"}, {"measurement": "viability at 24 h, 100 ug/mL", "setting": "[12]", "result": 6, "unit": "%"}, {"measurement": "MIC", "setting": "Candida albicans", "result": 0.25, "unit": "µg/mL"}, {"measurement": "MIC", "setting": "Nakaseomyces glabratus", "result": 2, "unit": "µg/mL"}, {"measurement": "MIC", "setting": "Candida tropicalis", "result": 0.5, "unit": "µg/mL"}, {"measurement": "viability at 24 h, 5 ug/mL", "setting": "[13]", "result": 67, "unit": "%"}, {"measurement": "viability at 24 h, 0.5 ug/mL", "setting": "[14]", "result": 89, "unit": "%"}]}
